Results: ChEMBL document CHEMBL2311397, “Design and synthesis of cyclopropylamide analogues of combretastatin-A4 as novel microtubule-stabilizing agents” (J Med Chem, 2013)

What was measured:
Assay type in all cases: functional, cell-based
HeLa = test: Cytotoxicity against human HeLa cells after 48 hrs by MTT assay
Outline: (§1)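 Log-phase cells (40000–50000 cells/mL) grown in DMEM with 10% fetal calf serum (5% CO2, 37 °C) and exposed 48 h to five concentrations, 3–5 replicates. Read-out was MTT with absorbance at 570 nm; IC50 reported as mean ± SD of three independent experiments. Resistant A549 and HeLa sublines were made by stepwise paclitaxel selection; resistance index = IC50(resistant)/IC50(sensitive).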

SW480 = test: Cytotoxicity against human SW480 cells after 48 hrs by MTT assay; outline: as §1
K562 = test: Cytotoxicity against human K562 cells after 48 hrs by MTT assay; outline: as §1
A549 = test: Cytotoxicity against human A549 cells after 48 hrs by MTT assay; outline: as §1
[1] = Cytotoxicity against human QGY cells after 48 hrs by MTT assay; outline: as §1

SMILES | IC50 (HeLa; Homo sapiens, HeLa, 48 h) [µM] | IC50 (SW480; sw480) [µM] | IC50 (K562; Homo sapiens, K562, 48 h) [µM] | IC50 (A549; Homo sapiens, A549, 48 h) [µM] | IC50 ([1]; Homo sapiens, QGY, 48 h) [µM] | IC50 (SW480; Homo sapiens, SW480, 48 h) [µM] | IC50 (HeLa; hela) [µM] | IC50 (A549; a549) [µM] | IC50 ([1]; qgy) [µM] | IC50 (K562; k562) [µM]
CCOC(=O)C1(C(=O)Nc2ccccc2)CC1c1cc(OC)c(OC)c(OC)c1 (cis isomer) | > 100 | 49 | > 100 | 31.5 | 59.3 | – | – | – | – | –
CCOC(=O)C1(C(=O)NCc2ccccc2)CC1c1cc(OC)c(OC)c(OC)c1 (cis isomer) | 46.5 | – | > 100 | 79.5 | > 100 | 89.6 | – | – | – | –
COc1cc([C@@H]2C[C@]2(CO)C(=O)NCc2ccc(C)cc2)cc(OC)c1OC | 17.4 | – | > 100 | 10.5 | 25.1 | 26.8 | – | – | – | –
CCOC(=O)C1(C(=O)NCCc2ccccc2F)CC1c1cc(OC)c(OC)c(OC)c1 (cis isomer) | 58.2 | 86.3 | > 100 | 27.3 | 34.1 | – | – | – | – | –
CCOC(=O)C1(C(=O)Nc2ccc(OC)cc2)CC1c1cc(OC)c(OC)c(OC)c1 (stereo in doubt) | – | > 100 | – | – | – | – | > 100 | > 100 | > 100 | –
CCOC(=O)[C@@]1(C(=O)NCc2ccc(C)cc2)C[C@H]1c1cc(OC)c(OC)c(OC)c1 | 19.7 | – | > 100 | 17.1 | 26.4 | > 100 | – | – | – | –
CCOC(=O)[C@@]1(C(=O)NCc2ccc(C)cc2)C[C@@H]1c1cc(OC)c(OC)c(OC)c1 | > 100 | – | > 100 | > 100 | > 100 | > 100 | – | – | – | –
CCOC(=O)C1(C(=O)NCc2ccccc2)CC1c1cc(OC)c(OC)c(OC)c1 (trans isomer) | – | > 100 | – | – | – | – | 76.3 | > 100 | – | –
COc1cc([C@H]2C[C@@]2(CO)C(=O)NCc2ccc(C)cc2)cc(OC)c1OC | > 100 | – | > 100 | 63.8 | > 100 | > 100 | – | – | – | –
COc1ccc(/C=C\c2cc(OC)c(OC)c(OC)c2)cc1O [COMBRETASTATIN A4] | 0.0021 | – | 0.0048 | 0.0056 | 0.0265 | 0.0182 | – | – | – | –
COc1cc([C@H]2C[C@]2(CO)C(=O)Nc2ccccc2)cc(OC)c1OC | > 100 | – | > 100 | > 100 | > 100 | > 100 | – | – | – | –
CCOC(=O)C1(C(=O)Nc2cccc(Cl)c2)CC1c1cc(OC)c(OC)c(OC)c1 (stereo in doubt; trans) | – | 28.7 | – | – | – | – | > 100 | 45.2 | > 100 | > 100
CCOC(=O)C1(C(=O)Nc2cccc([N+](=O)[O-])c2)CC1c1cc(OC)c(OC)c(OC)c1 (stereo in doubt; trans) | – | 49.5 | – | – | – | – | > 100 | 80.3 | – | –
CCOC(=O)[C@]1(C(=O)NCc2ccc(C)cc2)C[C@@H]1c1cc(OC)c(OC)c(OC)c1 | > 100 | – | 20.4 | 34.9 | > 100 | > 100 | – | – | – | –
CCOC(=O)C1(C(=O)Nc2ccccc2Cl)CC1c1cc(OC)c(OC)c(OC)c1 (stereo in doubt; trans) | – | 66.7 | – | – | – | – | 76.4 | 18.5 | 48.8 | 14.2
CCOC(=O)C1(C(=O)NCc2ccc(OC)cc2)CC1c1cc(OC)c(OC)c(OC)c1 (trans isomer) | – | – | – | – | – | – | – | 73.8 | – | –
CCOC(=O)C1(C(=O)NCCc2cccc(F)c2)CC1c1cc(OC)c(OC)c(OC)c1 (cis isomer) | – | 35.5 | 76.1 | 52.3 | – | – | 28.1 | – | 39.9 | –
CCOC(=O)C1(C(=O)NCCc2ccccc2F)CC1c1cc(OC)c(OC)c(OC)c1 (trans isomer) | – | 16.9 | – | – | – | – | > 100 | 31.1 | 46.8 | 79.1

SMILES | IC50 (HeLa; Homo sapiens, HeLa, 48 h) [µM] | IC50 (SW480; sw480) [µM] | IC50 (K562; Homo sapiens, K562, 48 h) [µM] | IC50 (A549; Homo sapiens, A549, 48 h) [µM] | IC50 ([1]; Homo sapiens, QGY, 48 h) [µM] | IC50 (SW480; Homo sapiens, SW480, 48 h) [µM] | IC50 (HeLa; hela) [µM] | IC50 (A549; a549) [µM] | IC50 ([1]; qgy) [µM] | IC50 (K562; k562) [µM]
CCOC(=O)C1(C(=O)Nc2cccc([N+](=O)[O-])c2)CC1c1cc(OC)c(OC)c(OC)c1 (stereo in doubt; cis) | 59.4 | > 100 | > 100 | 76.4 | > 100 | – | – | – | – | –
COc1cc([C@@H]2C[C@@]2(CO)C(=O)Nc2ccccc2)cc(OC)c1OC | 86.4 | – | > 100 | 43.2 | 36.7 | 76.8 | – | – | – | –
COc1cc([C@H]2C[C@]2(CO)C(=O)NCc2ccc(C)cc2)cc(OC)c1OC | 57.8 | – | > 100 | 60.7 | 56.1 | 94 | – | – | – | –
CCOC(=O)C1(C(=O)Nc2ccc(OC)cc2)CC1c1cc(OC)c(OC)c(OC)c1 (cis isomer) | 81.6 | – | > 100 | 61.4 | 86.1 | 66.3 | – | – | – | –
O=c1[nH]cc(F)c(=O)[nH]1 [FLUOROURACIL] | 143 | – | 114 | 56 | 126 | 158 | – | – | – | –
CCOC(=O)C1(C(=O)NCCc2ccc(F)cc2)CC1c1cc(OC)c(OC)c(OC)c1 (trans isomer) | – | 40.3 | – | – | – | – | 35 | > 100 | – | –
CCOC(=O)C1(C(=O)NCc2ccc(F)cc2)CC1c1cc(OC)c(OC)c(OC)c1 (stereo in doubt) | 32.3 | – | 45.1 | 29.4 | 59.4 | 34.1 | – | – | – | –
CCOC(=O)C1(C(=O)Nc2ccccc2)CC1c1cc(OC)c(OC)c(OC)c1 (trans isomer) | – | > 100 | – | – | – | – | – | 48.6 | > 100 | –
CCOC(=O)[C@]1(C(=O)Nc2ccccc2Cl)C[C@@H]1c1cc(OC)c(OC)c(OC)c1 | > 100 | – | 19.5 | 50.9 | 34.7 | > 100 | – | – | – | –
CCOC(=O)[C@@]1(C(=O)Nc2ccccc2Cl)C[C@H]1c1cc(OC)c(OC)c(OC)c1 | 14.4 | – | > 100 | 17.6 | 34.3 | 30.1 | – | – | – | –
CCOC(=O)C1(C(=O)NCc2ccc(OC)cc2)CC1c1cc(OC)c(OC)c(OC)c1 (cis isomer) | > 100 | – | > 100 | > 100 | > 100 | > 100 | – | – | – | –
COc1cc([C@H]2C[C@]2(CO)C(=O)Nc2ccccc2Cl)cc(OC)c1OC | 45.5 | – | > 100 | 36.7 | 40.7 | 40.2 | – | – | – | –
CCOC(=O)C1(C(=O)Nc2ccccc2[N+](=O)[O-])CC1c1cc(OC)c(OC)c(OC)c1 (trans isomer) | – | 31.8 | – | – | – | – | 35.1 | 30.9 | > 100 | > 100
CCOC(=O)[C@]1(C(=O)Nc2ccccc2)C[C@H]1c1cc(OC)c(OC)c(OC)c1 | > 100 | – | > 100 | 37.3 | > 100 | > 100 | – | – | – | –
CCOC(=O)C1(C(=O)Nc2ccc(F)cc2)CC1c1cc(OC)c(OC)c(OC)c1 (trans isomer) | – | 42 | – | – | – | – | 36.8 | 28 | 36.1 | > 100
CCOC(=O)C1(C(=O)Nc2cccc(Cl)c2)CC1c1cc(OC)c(OC)c(OC)c1 (stereo in doubt; cis) | – | – | 52.1 | 25.6 | – | 37.4 | 35.1 | – | 46.3 | –
CCOC(=O)C1(C(=O)NCc2ccc(C)cc2)CC1c1cc(OC)c(OC)c(OC)c1 (trans isomer) | – | > 100 | – | – | – | – | 25.6 | 21.4 | 37.9 | –
